Reference: ChEMBL document CHEMBL1152866, “Modulation of gene expression via disruption of NF-kappaB signaling by a bacterial small molecule” (Science, 2008)
The source made the active and inactive calls.

Columns and labels:
Epithelial cell [1] = assay: Inhibition of TNF-induced IkappaBalpha expression in human bronchial epithelial cells up to 120 mins by Western blot analysis; assay type: functional, cell-based
[2] = target: MAP kinase p38 (Homo sapiens) (UniProt O15264+Q15759+Q16539+P53778); assay: Inhibition of TNF-induced p38 phosphorylation in human bronchial epithelial cells up to 120 mins by Western blot analysis; assay type: cell-based; settings: Epithelial cell
[3] = target: T1, Inhibitor of nuclear factor kappa-B kinase subunit alpha (Mus musculus) (UniProt Q60680); assay: Inhibition of LPS-induced IkappaBalpha phosphorylation in mouse BMDM measured up to 120 mins by Western blot analysis
T1 sequence (whole entry): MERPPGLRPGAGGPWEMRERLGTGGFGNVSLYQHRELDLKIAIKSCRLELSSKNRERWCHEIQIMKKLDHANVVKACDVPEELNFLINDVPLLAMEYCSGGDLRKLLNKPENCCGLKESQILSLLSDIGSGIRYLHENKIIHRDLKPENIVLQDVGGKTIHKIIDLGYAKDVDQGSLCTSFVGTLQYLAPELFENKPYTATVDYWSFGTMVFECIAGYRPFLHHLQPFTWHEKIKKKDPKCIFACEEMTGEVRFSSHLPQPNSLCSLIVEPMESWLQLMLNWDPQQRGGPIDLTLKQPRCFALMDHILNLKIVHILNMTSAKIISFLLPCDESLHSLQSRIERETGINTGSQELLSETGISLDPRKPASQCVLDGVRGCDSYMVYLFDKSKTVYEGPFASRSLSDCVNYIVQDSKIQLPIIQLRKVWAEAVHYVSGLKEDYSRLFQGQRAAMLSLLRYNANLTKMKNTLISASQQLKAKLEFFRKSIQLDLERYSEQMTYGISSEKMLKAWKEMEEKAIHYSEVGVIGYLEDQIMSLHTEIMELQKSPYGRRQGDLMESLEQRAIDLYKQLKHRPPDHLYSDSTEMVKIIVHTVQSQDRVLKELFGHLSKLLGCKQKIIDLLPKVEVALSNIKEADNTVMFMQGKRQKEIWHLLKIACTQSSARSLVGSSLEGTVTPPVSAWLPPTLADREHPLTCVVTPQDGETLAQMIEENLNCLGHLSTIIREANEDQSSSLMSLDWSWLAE

Macrophage [4] = assay: Inhibition of LPS-induced IL-12beta mRNA expression in mouse alveolar macrophages after 90 mins by Northern blot analysis; assay type: functional, cell-based
Mus musculus [5] = species: Mus musculus; assay: Effect on IKK activity in LPS-induced mouse BMDM assessed as induction of phosphorylation of CREB treated 2 hrs after LPS challenge measured up to 120 mins by immunoblot analysis
Mus musculus [6] = species: Mus musculus; assay: Suppression of LPS-induced TNF expression in C57BL/6 transgenic mouse bearing IkappaBalpha-reporter after 2 hrs by luciferase reporter gene assay; assay type: functional, organism-based
In short: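 Animals received an injection of vehicle, LPS, C12, or LPS plus C12. Whole-animal bioluminescence was recorded 2 hours after injection as the read-out of reporter activity.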

Mus musculus [7] = species: Mus musculus; assay: Inhibition of IKK activity in LPS-induced mouse BMDM assessed as reduction in phosphorylation of RelA treated 2 hrs after LPS challenge measured up to 120 mins by immunoblot analysis
PBMC [8] = assay: Inhibition of LPS-induced IkappaBalpha mRNA expression in human PBMC up to 50 uM by Northern blot analysis; assay type: functional, cell-based
MEF [9] = assay: Inhibition of LPS-induced IkappaBalpha mRNA expression in MEF after 90 mins by Northern blot analysis; assay type: functional, cell-based; settings: Mus musculus
[10] = target: Transcription factor p65 (Homo sapiens) (UniProt Q04206); assay: Inhibition of TNF-induced RelA phosphorylation in human bronchial epithelial cells up to 120 mins by Western blot analysis; assay type: cell-based; settings: Epithelial cell
Chain of Transcription factor p65 (Homo sapiens) (Q04206 whole entry): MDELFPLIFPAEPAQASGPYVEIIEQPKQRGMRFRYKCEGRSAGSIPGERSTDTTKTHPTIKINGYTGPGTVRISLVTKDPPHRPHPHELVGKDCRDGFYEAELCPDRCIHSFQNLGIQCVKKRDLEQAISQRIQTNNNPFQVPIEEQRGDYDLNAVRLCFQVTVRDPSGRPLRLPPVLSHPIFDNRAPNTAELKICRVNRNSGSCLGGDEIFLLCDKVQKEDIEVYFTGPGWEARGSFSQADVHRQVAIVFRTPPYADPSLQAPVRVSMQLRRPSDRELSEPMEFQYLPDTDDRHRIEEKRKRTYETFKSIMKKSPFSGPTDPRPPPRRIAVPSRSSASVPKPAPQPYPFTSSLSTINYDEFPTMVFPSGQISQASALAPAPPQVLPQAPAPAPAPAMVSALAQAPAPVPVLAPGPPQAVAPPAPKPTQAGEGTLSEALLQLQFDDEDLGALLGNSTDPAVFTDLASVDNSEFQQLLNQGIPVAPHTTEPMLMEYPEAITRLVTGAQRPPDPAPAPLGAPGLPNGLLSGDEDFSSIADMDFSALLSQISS

[11] = target: Transcription factor p65 (Mus musculus) (UniProt Q04207); assay: Inhibition of LPS-induced RelA phosphorylation in mouse BMDM treated 2 hrs after LPS challenge measured up to 120 mins by Western blot analysis
Chain of Transcription factor p65 (Mus musculus) (Q04207 whole entry): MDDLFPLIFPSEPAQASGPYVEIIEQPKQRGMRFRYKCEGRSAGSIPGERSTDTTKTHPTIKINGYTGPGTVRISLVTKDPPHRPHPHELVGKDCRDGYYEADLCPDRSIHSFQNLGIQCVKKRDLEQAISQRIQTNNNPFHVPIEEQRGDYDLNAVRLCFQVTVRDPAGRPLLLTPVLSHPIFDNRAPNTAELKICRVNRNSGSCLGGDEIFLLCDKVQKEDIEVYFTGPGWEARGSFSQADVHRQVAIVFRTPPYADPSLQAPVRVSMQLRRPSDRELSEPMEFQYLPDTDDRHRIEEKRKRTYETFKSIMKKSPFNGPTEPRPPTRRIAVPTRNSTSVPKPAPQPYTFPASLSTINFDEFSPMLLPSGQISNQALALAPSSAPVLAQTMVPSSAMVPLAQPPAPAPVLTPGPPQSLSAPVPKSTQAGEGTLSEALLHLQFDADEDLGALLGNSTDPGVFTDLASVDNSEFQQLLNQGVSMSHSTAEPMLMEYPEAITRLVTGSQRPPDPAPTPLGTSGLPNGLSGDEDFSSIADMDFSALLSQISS

PBMC [12] = assay: Inhibition of LPS-induced TNF mRNA expression in human PBMC up to 50 uM by Northern blot analysis; assay type: functional, cell-based
BMDM [13] = assay: Inhibition of LPS-induced IkBbeta degradation in mouse BMDM treated 2 hrs after LPS challenge measured up to 120 mins by Western blot analysis; assay type: functional, cell-based
Epithelial cell [14] = assay: Inhibition of TNF-induced RelA expression in human bronchial epithelial cells up to 120 mins by Western blot analysis; assay type: functional, cell-based
Macrophage [15] = assay: Inhibition of LPS-induced IRF-1 mRNA expression in mouse alveolar macrophages after 90 mins by Northern blot analysis; assay type: functional, cell-based
MEF [16] = assay: Effect on TNF-induced IkappaBalpha mRNA expression in MEF by Northern blot analysis; assay type: functional, cell-based; settings: Mus musculus
MEF [17] = assay: Inhibition of LPS-induced IP-10 mRNA expression in MEF after 90 mins by Northern blot analysis; assay type: functional, cell-based; settings: Mus musculus
BMDM [18] = assay: Inhibition of LPS-induced RANTES mRNA expression in mouse BMDM up to 3 hrs by Northern blot analysis; assay type: functional, cell-based
MEF [19] = assay: Inhibition of TNF-induced RelA expression in mouse MEF up to 120 mins by Western blot analysis; assay type: functional, cell-based
[20] = target: T2, Inhibitor of nuclear factor kappa-B kinase subunit alpha (Homo sapiens) (UniProt O15111); assay: Inhibition of IkappaBalpha in human WI38 cells assessed after 2 hrs by Western blot analysis; assay type: cell-based; settings: WI-38
T2 sequence (whole entry): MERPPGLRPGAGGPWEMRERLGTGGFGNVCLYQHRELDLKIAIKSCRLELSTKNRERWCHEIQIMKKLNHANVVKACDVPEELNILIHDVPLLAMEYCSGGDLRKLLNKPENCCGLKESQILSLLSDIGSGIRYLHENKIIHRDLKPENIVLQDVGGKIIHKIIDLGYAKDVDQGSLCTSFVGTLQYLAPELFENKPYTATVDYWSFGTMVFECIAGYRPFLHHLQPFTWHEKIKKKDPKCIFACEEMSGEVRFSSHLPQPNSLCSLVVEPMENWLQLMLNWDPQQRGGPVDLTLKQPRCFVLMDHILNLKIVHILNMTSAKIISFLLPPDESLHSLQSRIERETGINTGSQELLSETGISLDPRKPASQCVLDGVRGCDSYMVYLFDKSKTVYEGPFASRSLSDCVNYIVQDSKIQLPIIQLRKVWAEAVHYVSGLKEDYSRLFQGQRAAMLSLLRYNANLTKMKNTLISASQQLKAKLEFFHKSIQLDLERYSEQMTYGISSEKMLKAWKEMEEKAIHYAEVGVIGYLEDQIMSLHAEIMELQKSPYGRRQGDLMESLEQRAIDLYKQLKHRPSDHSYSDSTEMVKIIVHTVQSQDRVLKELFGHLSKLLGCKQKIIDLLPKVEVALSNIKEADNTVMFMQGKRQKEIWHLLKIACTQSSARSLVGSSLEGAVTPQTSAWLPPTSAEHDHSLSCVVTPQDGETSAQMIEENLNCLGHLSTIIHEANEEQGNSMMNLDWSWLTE
In short: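 WI38 lung fibroblasts and bronchial epithelial cells were stimulated for 2 hours. The same Western blot was probed for PARP cleavage, total IκBα and phosphorylated IκBα.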

BMDM [21] = assay: Inhibition of LPS-induced TNF mRNA expression in mouse BMDM up to 3 hrs by Northern blot analysis; assay type: functional, cell-based

Measured: Activity

CCCCCCCCCC(=O)CC(=O)N[C@H]1CCOC1=O
active: Epithelial cell [1] | [2] | [3] | Macrophage [4] Dose-dependent effect | Mus musculus [5] | Mus musculus [6] | Mus musculus [7] | PBMC [8] | MEF [9] Dose-dependent effect | [10] | [11] | PBMC [12] | BMDM [13] | Epithelial cell [14] | Macrophage [15] Dose-dependent effect | MEF [16] | MEF [17] Dose-dependent effect | BMDM [18] Dose-dependent effect | MEF [19] | [20] | BMDM [21] Dose-dependent effect
